ChEMBL document CHEMBL1156976, “Enhancement of antiproliferative activity by molecular simplification of catalpol” (2010)
Activity calls are given as the source filed them. The rule behind the calls is not given here.

Experiments:
HBL-100 [1] = test: Cell cycle arrest in human HBL100 cells assessed as accumulation at G0/G1 phase at 1 to 2 uM after 24 hrs using propidium iodide staining by flow cytometry; format: functional, cell-based
In short: (§1)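 Cells were seeded at 2.5–5 × 10^5 per well. After 24 h they were dosed at 1, 2, 3 and 5 for 24 h, then trypsinized and fixed overnight in ice-cold 70% ethanol at −20 °C. Samples were RNase-treated for 30 min at 37 °C in the dark and stained with propidium iodide. DNA content was read by flow cytometry on 25,000 cells/sample, giving sub-G1, G0/G1, S and G2/M fractions.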

A2780 = test: Antiproliferative activity against human A2780 cells after 48 hrs by sulforhodamine B assay; format: functional; details: A2780, 48 h
In short: (§2)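 SRB assay in RPMI 1640 with 5% heat-inactivated FCS and 2 mM L-glutamine at 37 °C. Seeding was 15,000 cells/well for WiDr, T-47D and HeLa, and 10,000 for A2780, SW1573 and HBL-100. Compound was added on day 1 from DMSO stock (400× top final; 0.25% v/v DMSO control), in triplicate dilutions over 1–100, for 48 h. Cells were fixed with cold 50% TCA for 60 min at 4 °C and read at OD 492 nm. Percentage growth was calculated from T0 and end OD by NCI formulas, as means ± SD of 3–5 experiments.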

HBL-100 [2] = test: Antiproliferative activity against human HBL100 cells after 48 hrs by sulforhodamine B assay; format: functional; details: HBL-100, 48 h; in short: as §2
HeLa [3] = test: Antiproliferative activity against human HeLa cells after 48 hrs by sulforhodamine B assay; format: functional; in short: as §2
SW1573 [4] = test: Antiproliferative activity against human SW1573 cells after 48 hrs by sulforhodamine B assay; format: functional; details: SW1573, 48 h; in short: as §2
T47D = test: Antiproliferative activity against human T47D cells after 48 hrs by sulforhodamine B assay; format: functional; in short: as §2
WiDr [5] = test: Antiproliferative activity against human WiDr cells after 48 hrs by sulforhodamine B assay; format: functional; in short: as §2
SW1573 [6] = test: Cell cycle arrest in human SW1573 cells assessed as accumulation at G0/G1 phase at 1 to 2 uM after 24 hrs using propidium iodide staining by flow cytometry; format: functional, cell-based; in short: as §1
HBL-100 [7] = test: Cell cycle arrest in human HBL100 cells assessed as accumulation at S phase at 1 to 2 uM after 24 hrs using propidium iodide staining by flow cytometry; format: functional, cell-based; in short: as §1
SW1573 [8] = test: Cell cycle arrest in human SW1573 cells assessed as accumulation at S phase at 1 to 2 uM after 24 hrs using propidium iodide staining by flow cytometry; format: functional, cell-based; in short: as §1
HBL-100 [9] = test: Cell cycle arrest in human HBL100 cells assessed as accumulation at sub G1 phase at 3 to 5 uM after 24 hrs using propidium iodide staining by flow cytometry; format: functional, cell-based; in short: as §1
SW1573 [10] = test: Cell cycle arrest in human SW1573 cells assessed as accumulation at sub G1 phase at 3 to 5 uM after 24 hrs using propidium iodide staining by flow cytometry; format: functional, cell-based; in short: as §1
HeLa [11] = test: Induction of apoptosis in human HeLa cells assessed as early apoptotic cells at 3 uM after 24 hrs using FITC-conjugated annexin V and propidium iodide staining by flow cytometry; format: functional
In short: (§3)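 Cells were seeded at 0.25–0.5 × 10^6. After 24 h they were exposed to drug for 24 h, then kept in drug-free medium for a further 24 h. About 10,000 events were read (488/525 and 488/675 nm). Early apoptosis was AnnexinV+/PI−; late apoptosis was AnnexinV+/PI+.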

HeLa [12] = test: Induction of apoptosis in human HeLa cells assessed as late apoptotic cells at 3 uM after 24 hrs using FITC-conjugated annexin V and propidium iodide staining by flow cytometry; format: functional; in short: as §3
WiDr [13] = test: Induction of apoptosis in human WiDr cells assessed as early apoptotic cells at 3 uM after 24 hrs using FITC-conjugated annexin V and propidium iodide staining by flow cytometry; format: functional; in short: as §3
WiDr [14] = test: Induction of apoptosis in human WiDr cells assessed as late apoptotic cells at 3 uM after 24 hrs using FITC-conjugated annexin V and propidium iodide staining by flow cytometry; format: functional; in short: as §3
HeLa [15] = test: Decrease in cyclin D1 expression in human HeLa cells at 10 uM by Western blot analysis; format: functional, cell-based; details: TDE = time-dependent effect
In short: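 HeLa cells were treated for 12 and 24 h, then lysed on ice in Tris pH 8.0/NaCl/NP-40/SDS/EDTA buffer with protease and phosphatase inhibitors, and cleared at 10,000 g. Proteins were run by SDS–PAGE and transferred to PVDF. Blots were probed with anti-cyclin D1, followed by HRP secondary for 30 min. Bands were detected by luminol chemiluminescence with p-iodophenol enhancement.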

| SMILES | Activity (HBL-100 [1]) | GI50 (A2780) | GI50 (HBL-100 [2]) | GI50 (HeLa [3]) | GI50 (SW1573 [4]) | GI50 (T47D) | GI50 (WiDr [5]) | Activity (SW1573 [6]) | Activity (HBL-100 [7]) | Activity (SW1573 [8]) | Activity (HBL-100 [9]) | Activity (SW1573 [10]) | Activity (HeLa [11]) | Activity (HeLa [12]) | Activity (WiDr [13]) | Activity (WiDr [14]) | Activity (HeLa [15]) |
| --- | --- | --- | --- | --- | --- | --- | --- | --- | --- | --- | --- | --- | --- | --- | --- | --- | --- |
| CC(=O)O[C@@H]1OC=C[C@@H]2[C@H]1[C@@H](C)C[C@H]2O[Si](c1ccccc1)(c1ccccc1)C(C)(C)C | Active | 1590 nM | 500 nM | 1860 nM | 590 nM | 1460 nM | 1260 nM | Active | inactive | inactive | Active | Active | 18% | 25% | 33% | 3.7% | tde |
| CC(=O)O[C@H]1OC=C[C@H]2[C@@H]1[C@H](C)C[C@H]2O[Si](c1ccccc1)(c1ccccc1)C(C)(C)C |  | 1240 nM | 380 nM | 1680 nM | 430 nM | 1620 nM | 1130 nM |  |  |  |  |  | 18% | 12% | 23% | 2.4% |  |
| OC[C@H]1O[C@@H](O[C@@H]2OC=C[C@H]3[C@H](O)[C@@H]4O[C@]4(CO)[C@@H]23)[C@H](O)[C@@H](O)[C@@H]1O [CATALPOL] |  | > 100000 nM | > 100000 nM | > 100000 nM | > 100000 nM | > 100000 nM | > 100000 nM |  |  |  |  |  |  |  |  |  |  |
